Assay results published in ChEMBL document CHEMBL1155457, “Discovery of the dual orexin receptor antagonist [(7R)-4-(5-chloro-1,3-benzoxazol-2-yl)-7-methyl-1,4-diazepan-1-yl][5-methyl-2-(2H-1,2,3-triazol-2-yl)phenyl]methanone (MK-4305) for the treatment of insomnia” (J Med Chem, 2010).
Active and inactive are the calls of the source. The rule behind the calls is not given here.

Experiments:
Liver microsomes = experiment: Idiosyncratic toxicity in human liver microsomes assessed GSH-derived reactive electrophilic adduct formation at 10 uM after 60 mins by UPLC/HRMS analysis relative to labetalol; parameters: species or system Microsome; details: 1 h
How it was run: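 Pooled human liver microsomes (1 mg/mL protein) were incubated 60 min at 37 °C in 100 mM potassium phosphate pH 7.4. The mix held 10 μM compound, 1 mM MgCl2, 1 mM EDTA, 5 mM GSH and 1 mM NADPH. After quenching, GSH adducts were detected by UPLC/HRMS. Summed adduct peak areas were divided by the labetalol internal-standard area.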

[1] = target: T1, Orexin/Hypocretin receptor type 1 (Homo sapiens, UniProt O43613); experiment: Displacement of [3H](S)-N-(biphenyl-2-yl)-1-(2-(1-methyl-1H-benzo[d]imidazol-2-ylthio)acetyl)pyrrolidine-2-carboxamide from human OX1R expressed in CHO cells after 3 hrs by scintillation counting; type: cell-based
T1 sequence (O43613 whole entry): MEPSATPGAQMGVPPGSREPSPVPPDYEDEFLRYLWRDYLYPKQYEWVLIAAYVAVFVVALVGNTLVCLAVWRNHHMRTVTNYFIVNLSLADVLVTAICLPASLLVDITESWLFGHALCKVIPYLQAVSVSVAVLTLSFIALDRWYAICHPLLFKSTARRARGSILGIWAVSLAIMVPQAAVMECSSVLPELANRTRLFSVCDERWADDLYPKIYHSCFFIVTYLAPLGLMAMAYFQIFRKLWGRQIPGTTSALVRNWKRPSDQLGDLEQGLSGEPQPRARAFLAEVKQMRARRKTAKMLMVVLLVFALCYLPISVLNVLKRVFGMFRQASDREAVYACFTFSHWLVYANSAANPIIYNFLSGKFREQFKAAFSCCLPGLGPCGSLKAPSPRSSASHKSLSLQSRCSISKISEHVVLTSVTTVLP

[2] = target: T1, Orexin/Hypocretin receptor type 1; experiment: Displacement of [3H]N-cyclobutyl-5-methyl-N-(2-(1-methyl-1H-benzo[d]imidazol-2-ylthio)ethyl)-2-(2H-1,2,3-triazol-2-yl)benzamide from human OX1R expressed in CHO cells after 20 hrs by scintillation counting; type: cell-based
Orexin receptor type 2 [3] = target: T2, Orexin receptor type 2 (Homo sapiens, UniProt O43614); experiment: Displacement of [3H](S)-N-(2-(1H-pyrrol-1-yl)phenyl)-1-(2-(1-methyl-1H-benzo[d]imidazol-2-ylthio)acetyl)pyrrolidine-2-carboxamide from human OX2R expressed in CHO cells after 3 hrs by scintillation counting; type: cell-based
T2 sequence (O43614 whole entry): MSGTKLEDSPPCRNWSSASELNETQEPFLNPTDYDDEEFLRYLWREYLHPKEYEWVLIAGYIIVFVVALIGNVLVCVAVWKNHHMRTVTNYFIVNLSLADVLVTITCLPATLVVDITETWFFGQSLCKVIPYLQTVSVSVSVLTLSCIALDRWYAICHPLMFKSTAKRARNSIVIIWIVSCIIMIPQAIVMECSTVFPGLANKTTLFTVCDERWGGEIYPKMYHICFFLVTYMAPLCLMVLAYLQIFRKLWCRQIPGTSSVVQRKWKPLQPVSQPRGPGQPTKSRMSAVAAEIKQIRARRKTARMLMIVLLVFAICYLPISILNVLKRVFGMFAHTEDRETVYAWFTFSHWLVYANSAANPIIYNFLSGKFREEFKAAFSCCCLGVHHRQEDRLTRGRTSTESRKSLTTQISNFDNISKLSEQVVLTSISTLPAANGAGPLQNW

[4] = target: T1, Orexin/Hypocretin receptor type 1; experiment: Antagonist activity at human OX1R expressed in CHO cells assessed as inhibition of orexin-A-induced intracellular calcium mobilization after 5 mins by FLIPR assay; type: functional, cell-based
Orexin receptor type 2 [5] = target: T2, Orexin receptor type 2; experiment: Antagonist activity at human OX2R expressed in CHO cells assessed as inhibition of orexin-A-induced intracellular calcium mobilization after 5 mins by FLIPR assay; type: functional, cell-based
[6] = Clearance in dog at 0.5 mg/kg, iv; type: ADME, organism-based, Canis lupus familiaris; parameters: dose 0.5 mg/kg, route intravenous; details: in vivo
How it was run: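 Dogs received an IV dose with DMSO as vehicle (n = 3). Clearance was derived from plasma pharmacokinetics.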

[7] = Oral bioavailability in dog at 3 mg/kg; type: ADME, organism-based, Canis lupus familiaris; details: in vivo
Rattus norvegicus [8] = experiment: Antiinsomnic activity in Sprague-Dawley rat assessed as decrease in active wake duration at 10 mg/kg/day, po […]; type: functional, organism-based
How it was run: (§1)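 Rats carried telemetry implants recording ECoG/EMG (sampled at 500 Hz) and had recovered at least 2 weeks after surgery. They were on a 12:12 light cycle with lights off at 04:00. After 2 days of vehicle habituation, four rats were dosed by oral gavage in 20% aqueous TPGS at 09:00, 5 h into the active phase. The design was a one-week crossover against vehicle. Recording ran 23 h; stages were auto-scored in 30-min bins, averaged over 7 days and compared by mixed-model ANOVA at each time point.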

Rattus norvegicus [9] = experiment: Antiinsomnic activity in Sprague-Dawley rat assessed as increase in rapid-eye movement at 10 mg/kg/day, po measured with 3 to 4 hrs post last dose; type: functional, organism-based; how it was run: as §1
Rattus norvegicus [10] = experiment: Antiinsomnic activity in Sprague-Dawley rat assessed as increase in delta sleep duration at 10 mg/kg/day, po measured with 3 to 4 hrs post last dose; type: functional, organism-based; how it was run: as §1
Rattus norvegicus [11] = experiment: Antiinsomnic activity in Sprague-Dawley rat assessed as decrease in light sleep duration at 10 mg/kg/day, po measured with 3 to 4 hrs post last dose; type: functional, organism-based; how it was run: as §1
[12] = Volume of distribution at steady state in rat at 2 mg/kg, iv; type: ADME, organism-based; parameters: dose 2 mg/kg, route intravenous; details: in vivo, read-out: Vdss
How it was run: (§2)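 IV PK in DMSO vehicle: rat at 2 mg/kg, dog at 0.5 mg/kg. Clearance, Vd_ss and terminal half-life were derived from plasma levels.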

[13] = Terminal half life in rat at 2 mg/kg, iv; type: ADME, organism-based; parameters: dose 2 mg/kg, route intravenous; details: in vivo, read-out: beta t1/2 (converted); how it was run: as §2
[14] = AUC in rat at 100 mg/kg, po; type: ADME, organism-based; parameters: dose 100 mg/kg, route oral; details: plasma
How it was run: (§3)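 Rats dosed orally by gavage as the HCl salt in 20% TPGS. Plasma drug levels were followed to give AUC, Cmax and oral bioavailability.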

[15] = Cmax in rat at 100 mg/kg, po; type: ADME, organism-based; parameters: dose 100 mg/kg, route oral; details: in vivo; how it was run: as §3
[16] = Oral bioavailability in rat at 100 mg/kg; type: ADME, organism-based; details: in vivo; how it was run: as §3
[17] = Volume of distribution at steady state in dog at 0.5 mg/kg, iv; type: ADME, organism-based, Canis lupus familiaris; parameters: dose 0.5 mg/kg, route intravenous; details: in vivo, read-out: Vdss; how it was run: as §2
[18] = Terminal half life in dog at 0.5 mg/kg, iv; type: ADME, organism-based, Canis lupus familiaris; parameters: dose 0.5 mg/kg, route intravenous; details: in vivo, read-out: beta t1/2 (converted); how it was run: as §2
[19] = AUC in dog at 3 mg/kg, po; type: ADME, organism-based, Canis lupus familiaris; parameters: dose 3 mg/kg, route oral; details: plasma
[20] = Cmax in dog at 3 mg/kg, po; type: ADME, organism-based, Canis lupus familiaris; parameters: dose 3 mg/kg, route oral; details: in vivo

| SMILES | Ratio (Liver microsomes) | Ki [1] | Ki [2] | Ki (Orexin receptor type 2 [3]) | IC50 [4] | IC50 (Orexin receptor type 2 [5]) | clearance [6] | bioavailability [7] | further results |
| --- | --- | --- | --- | --- | --- | --- | --- | --- | --- |
| C[C@@H]1CCN(c2cnc3cc(F)c(F)cc3n2)CCN1C(=O)c1ccccc1-n1nccn1 | 3.7 | 1.8 nM | 1.8 nM | 0.25 nM | 28 nM | 32 nM | 4.9 mL/min/kg | 15% | – |
| Cc1ccc(-n2nccn2)c(C(=O)N2CCN(c3nc4ccccc4o3)CC[C@H]2C)c1 | – | 4.1 nM | 4.1 nM | 3.2 nM | 24 nM | 57 nM | 2.4 mL/min/kg | – | – |
| Cc1ccc(-n2nccn2)c(C(=O)N2CCN(c3ncc4ccccc4n3)CC[C@H]2C)c1 | – | 0.39 nM | 0.39 nM | 0.36 nM | 30 nM | 30 nM | 6 mL/min/kg | < 5% | – |
| C[C@@H]1CCN(c2ncc3c(n2)CCCC3)CCN1C(=O)c1ccccc1-n1nccn1 | 0.7 | 0.78 nM | 0.78 nM | 0.28 nM | 24 nM | 28 nM | 9.2 mL/min/kg | – | – |
| Cc1ccc(-n2nccn2)c(C(=O)N2CCCN(c3ncc4ccccc4n3)CC2)c1 | 5 | – | – | 0.59 nM | – | – | 11.6 mL/min/kg | – | Activity (Rattus norvegicus [8]): Active; Activity (Rattus norvegicus [9]): Active; Activity (Rattus norvegicus [10]): Active; Activity (Rattus norvegicus [11]): Active; Vd [12]: 1.08 L/kg; half-life [13]: 21 min; AUC [14]: 1.5 µM·h; Cmax [15]: 650 nM; bioavailability [16]: 2%; Vd [17]: 0.86 L/kg; half-life [18]: 76.8 min; AUC [19]: 1.81 µM·h; Cmax [20]: 1440 nM |
